Experimental data from the array DNA melting data of Ke et al. (doi:10.1101/2024.01.08.574731).

Key:
[1] = melting temperature; fluorescence melt of hairpins on a sequencing array, two-state fit, raised by 9.35 °C to match UV melts; details: sodium 0.088 M
In short: (§1)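 In 50 mM Na-HEPES pH 8.0 containing 25 mM NaCl, hairpins from the library on a sequenced MiSeq flow cell were imaged for Cy3 fluorescence at 2.5 °C steps up to 60 °C, with Cy3 and quencher oligos annealed. After normalisation to pre-quench Cy3 and to control constructs, two-state fits with bootstrapping gave melting temperature and folding enthalpy. Four replicates were combined by inverse-variance weighting, and fitted temperatures were shifted up by 9.35 °C to match UV melts.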

[2] = folding enthalpy; higher = less favourable; fluorescence melt of hairpins on a sequencing array, two-state fit; details: sodium 0.088 M
In short: as §1

Sequence | Tm [1] [°C] | folding enthalpy [2] [kcal/mol]
GCAGATTCGAAAGAATGC (((..(((....)))))) | 36.3 | -13.9
GCCTGCCCGAAAGGGGGC (((..(((....)))))) | 58.1 | -12.6
GGACGTCGAAAGACCTCC (((.(((....))).))) | 41.2 | -22.3
TCCGAGAAATCGGA (((((....))))) | 46.4 | -19.6
GCATGCGAAAGCAGTGC ((((((....))).))) | 54.6 | -27
GGGAGGGGAAACCCTTCC ((.((((....)))).)) | 51.6 | -32.4
GCGAACATCGC ((((...)))) | 45.6 | -17.1
GCAGACGAAAGTCCCTGC ((((((....)))..))) | 32.9 | -14.8
GTTGCCCCGAAAGGGAAC (((..(((....)))))) | 39.2 | -14.2
GATGTGGGAAACCACATC (((((((....))))))) | 60.9 | -42.1
GGTACAGGAAACTGTACC (((((((....))))))) | 59.3 | -44.5
GAATGCGAAAGCATTC ((((((....)))))) | 68.4 | -27.6
GACTCGGCGAAAGCCGTC (((..(((....)))))) | 36.2 | -4.78
GAGCACGAAAGTGCCCTC ((((((....)))..))) | 44.3 | -9.48
GAAGGAGGAAACTCCCTC ((.((((....)))).)) | 28.4 | -12.1
GCGAAAGGAAACTTTCGC (((((((....))))))) | 64.6 | -44.2
GCGTAGCGAAAGCTGGGC ((..(((....)))..)) | 49.3 | -12.1
GCAGACGAAAGTCATGC ((((((....))).))) | 51 | -24.1
GTGTAAGCGAAAGCTCAC (((..(((....)))))) | 44.9 | -19.3

Sequence | Tm [1] [°C] | folding enthalpy [2] [kcal/mol]
GTTACCGAAAGGTGCAAC ((((((....)))..))) | 27.3 | -8.88
GCTGATCGAAAGATTAGC (((.(((....))).))) | 51.9 | -47.2
GCCCCGCGAAAGCTGGGC ((((.((....)).)))) | 68.8 | -39.2
GTCTAAGCGAAAGCTGAC (((..(((....)))))) | 43.1 | -17.2
GCAGTGCGAAAGCCCCGC ((.(.((....)).).)) | 41.1 | -10.3
GATCTGATACAGATC ((((((...)))))) | 48.7 | -39.4
GCCAGGCGAAAGCATAGC ((.(.((....)).).)) | 37.8 | -11.1
GATCGTAAGACGATC ((((((...)))))) | 54.2 | -42.3
GATCTCAGAAGAGATC ((((((....)))))) | 50.6 | -33.5
GATCTGGTGCCAGATC ((((((....)))))) | 52.2 | -46.6
GCAGTGCGAAAGCACCGC ((.((((....)))).)) | 62 | -17.4
GATCCGCATCCGGATC ((((((....)))))) | 56.6 | -38
GCTACGCGAAAGCTTCGC ((.(.((....)).).)) | 37.6 | -10.3
GCCCCCGAAAGGGCTGGC ((((((....)))..))) | 61.8 | -16.2
GTGCCACGAAAGTGCCAC (((.(((....))).))) | 47.6 | -20.5
GATGACGGAAACGTCATC (((((((....))))))) | 67.5 | -37.1
GCAATGGGAAACCATTGC (((((((....))))))) | 66.2 | -39.2
GCTCGGCGAAAGCCAGGC ((..(((....)))..)) | 58.8 | -12.6
GTAGGACCGAAAGGTTAC (((..(((....)))))) | 28.5 | -12.7
